Our source for the Tm and folding enthalpy values is the array DNA melting data of Ke et al. (doi:10.1101/2024.01.08.574731).

The nature of data set [1]: melting temperature; fluorescence melt of hairpins on a sequencing array, two-state fit, raised by 9.35 °C to match UV melts. As to conditions: sodium 0.088 M. The essentials: (§1)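 In 50 mM Na-HEPES pH 8.0 containing 25 mM NaCl, hairpins from the library on a sequenced MiSeq flow cell were imaged for Cy3 fluorescence at 2.5 °C steps up to 60 °C, with Cy3 and quencher oligos annealed. After normalisation to pre-quench Cy3 and to control constructs, two-state fits with bootstrapping gave melting temperature and folding enthalpy. Four replicates were combined by inverse-variance weighting, and fitted temperatures were shifted up by 9.35 °C to match UV melts.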

The nature of data set [2]: folding enthalpy; higher = less favourable; fluorescence melt of hairpins on a sequencing array, two-state fit. As to conditions: sodium 0.088 M. The essentials: as §1

Regarding GTATCGGAAACGATAC ((((((....)))))), the Tm in data set [1] stood at 55.5 °C. For the same sequence, the folding enthalpy in data set [2] was -40.4 kcal/mol.
Take GTATCGGGAAACCGATAC (((((((....))))))): the Tm in data set [1] is 62.2 °C. Moreover, in data set [2], the folding enthalpy is -42.3 kcal/mol.
For the sequence GTATCGGGAAACTGATAC (((((.(....).))))), in data set [1], the Tm amounted to 45.3 °C. For the same sequence, the folding enthalpy in data set [2] is -37.3 kcal/mol.
In the case of GTATCTGGAAACAGATGC (.(((((....))))).), the Tm in data set [1] was found to be 46.9 °C. Further, the folding enthalpy in data set [2] is -21.2 kcal/mol.
With GTATGAGGAAACTCATGC (.(((((....))))).), the Tm in data set [1] came to 44.5 °C. Also, the folding enthalpy in data set [2] is -26.4 kcal/mol.
For GTATGCGAAAGCAAGTAC ((((((....)))..))), the Tm in data set [1] turned out to be 26.1 °C. Moreover, the folding enthalpy in data set [2] was -8.53 kcal/mol.
As to GTATGCGAAAGCAGGTAC ((((((....)))..))), in data set [1], the Tm came out at 30 °C. In addition, the folding enthalpy in data set [2] is -13.2 kcal/mol.
GTATGCGAAAGCAGTTAC ((((((....)))..))): the Tm in data set [1] stood at 28.2 °C. In data set [2], the folding enthalpy was -10.1 kcal/mol.
Take GTATGCGAAAGCATCTAC ((((((....)))..))): in data set [1], the Tm was 40 °C. The folding enthalpy in data set [2] was -11.3 kcal/mol.
For GTATGCGGAAACGCACAC ((.((((....)))).)), the Tm in data set [1] stood at 40 °C. In data set [2], the folding enthalpy is -15.4 kcal/mol.
For the sequence GTATGCGGAAACGCGTAC (((.(((....))).))), the Tm in data set [1] is 55 °C. The folding enthalpy in data set [2] was -31.9 kcal/mol.
Turning to GTATGCGGAAACGTATAC ((((.((....)).)))), the Tm in data set [1] is 46.5 °C. In data set [2], the folding enthalpy was -31 kcal/mol.
Take GTATTACGAAAGTACTAC (((.(((....))).))): in data set [1], the Tm came to 32.7 °C. Further, in data set [2], the folding enthalpy is -19.9 kcal/mol.
On to GTATTAGAAATAATAC ((((((....)))))), for which, in data set [1], the Tm was found to be 31.9 °C. Moreover, the folding enthalpy in data set [2] was -22.2 kcal/mol.
Regarding GTATTAGGAAACTGATAC ((((.((....)).)))), in data set [1], the Tm is 34.3 °C. Also, the folding enthalpy in data set [2] was -21.3 kcal/mol.
For GTATTCCGAAAGGACTAC (((.(((....))).))) the same measures were 38.2 °C and -26.4 kcal/mol.
As for GTATTCCGAAAGGAGTAC (((.(((....))).))), the Tm in data set [1] came to 47.5 °C. In data set [2], the folding enthalpy is -36.7 kcal/mol.
For the sequence GTATTCGAAAGAAATAC ((((((....))).))), the Tm in data set [1] is 34 °C. In addition, the folding enthalpy in data set [2] is -14.9 kcal/mol.
As to GTATTCGAAAGAATTAC ((((((....))).))), the Tm in data set [1] amounted to 31.4 °C. Further, the folding enthalpy in data set [2] was -13 kcal/mol.
Turning to GTATTCGGAAACGAATGC (.(((((....))))).), the Tm in data set [1] worked out at 48.6 °C. In data set [2], the folding enthalpy was -29.1 kcal/mol.
Take GTATTGCGAAAGCATAC (((.(((....)))))): in data set [1], the Tm turned out to be 45 °C. Also, the folding enthalpy in data set [2] was -12.2 kcal/mol.
For GTATTTGGAAACAAATGC (.(((((....))))).) the same measures were 39.9 °C and -28.4 kcal/mol.
For GTATTTGGAAACAGATAC ((((.((....)).)))), the Tm in data set [1] worked out at 32.4 °C. In addition, the folding enthalpy in data set [2] was -24.7 kcal/mol.
In the case of GTCAAACCGAAAGGTGAC (((..(((....)))))), the Tm in data set [1] came to 45.4 °C. The folding enthalpy in data set [2] was -21.3 kcal/mol.
With GTCAAACGAAAGTTGAC (((.(((....)))))), the Tm in data set [1] turned out to be 49.7 °C. In addition, in data set [2], the folding enthalpy was -26.5 kcal/mol.
GTCAACGAAAGTTCGGAC ((((((....)))..))): the Tm in data set [1] came out at 30.5 °C. The folding enthalpy in data set [2] is -14 kcal/mol.
Turning to GTCAACGAAAGTTGAGAC ((((((....)))..))), in data set [1], the Tm was 43.3 °C. Besides, in data set [2], the folding enthalpy is -12.2 kcal/mol.
In the case of GTCAACGAAAGTTTCGAC ((((((....)))..))), the Tm in data set [1] was determined as 26.6 °C. For the same sequence, in data set [2], the folding enthalpy is -14.3 kcal/mol.
For GTCAACGCGAAAGCGGAC (((..(((....)))))), in data set [1], the Tm came to 42 °C. Also, in data set [2], the folding enthalpy was -15.3 kcal/mol.
Regarding GTCAACGGAAACGTCGAC (((.(((....))).))), in data set [1], the Tm is 44.4 °C. For the same sequence, the folding enthalpy in data set [2] is -33 kcal/mol.
For the sequence GTCAAGAAATTGAC (((((....))))), in data set [1], the Tm worked out at 40.8 °C. For the same sequence, the folding enthalpy in data set [2] was -21.6 kcal/mol.
For the sequence GTCAAGCCGAAAGGCGAC (((..(((....)))))), in data set [1], the Tm worked out at 45.1 °C. Further, in data set [2], the folding enthalpy is -12.2 kcal/mol.
Regarding GTCAAGGGAAACCTCGAC (((.(((....))).))), the Tm in data set [1] is 37.5 °C. The folding enthalpy in data set [2] is -19.1 kcal/mol.
In the case of GTCAAGGGAAACTTTGAC (((((.(....).))))), the Tm in data set [1] was 40.3 °C. Moreover, the folding enthalpy in data set [2] was -26.4 kcal/mol.
As for GTCACAGCGAAAGCTGAC (((..(((....)))))), the Tm in data set [1] turned out to be 34.2 °C. In addition, the folding enthalpy in data set [2] was -10.4 kcal/mol.
The corresponding values for GTCACAGGAAACTGTAAC ((.((((....)))).)) are 30.9 °C and -17.3 kcal/mol.
